The values below come from PubChem BioAssay.

Assay [1] can be described thus: hit retest on RPL19A-GFP reporter strain – cell-based, S. cerevisiae, flow cytometry, cherry picks, mother/daughter gates, confirmation (AID 2270;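 active = GFP response below 50% of the DMSO control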). The settings on record: 3 h, at 10 µM, stronger effect = lower value, 100 = same GFP as DMSO wells. For orientation: Flow cytometry measures light scatter and fluorescence of single cells or particles in a stream.
The nature of assay [2]: yeast TOR pathway reporter LAP4-GFP change – cell-based, cherry picks, flow cytometry, mother/daughter gates, confirmation (AID 2271;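 active = GFP response above 150% of the DMSO control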;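 note: ratio of sample to DMSO plate mean so 100% equals DMSO level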). The settings on record: S. cerevisiae LAP4-GFP strain, 3 h, at 10 µM, stronger effect = higher value. The method in brief: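 Test system: GFP-fusion yeast strain / Amount: 0.2 OD600 cells / Buffer or medium: SC medium / Dosing: 10 µM single dose / Incubation: compound exposure 3 h at 30 °C, end-over-end rotation / Detection: HT flow cytometry, GFP fluorescence channel / Evaluation: median GFP fluorescence as percent of plate-mean DMSO wells / Control set: DMSO-only negative wells, rapamycin 400 ng/mL positive wells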

The nature of assay [3]: TOR pathway reporter MEP2-GFP, retest of hits – S. cerevisiae, flow cytometry GFP, cherry picks, confirmation (AID 2272;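 active = GFP response above 150% of the DMSO control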;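 note: ratio of well signal to plate DMSO mean so 100% equals DMSO level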). Conditions: S. cerevisiae MEP2-GFP strain, 3 h, at 10 µM, stronger effect = higher value.
Assay [4] can be described thus: yeast AGP1-GFP fluorescence change, single-dose – cell-based, flow cytometry, S. cerevisiae, cherry picks, confirmation (AID 2273).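 Note: median GFP channel fluorescence over the whole cell population gate.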 The settings on record: S. cerevisiae AGP1-GFP strain, 3 h, at 10 µM.
Assay [5] can be described thus: TOR pathway CIT2 reporter hit retest – S. cerevisiae, GFP fusion, cherry picks, mother/daughter gates, confirmation (AID 2274). Conditions: S. cerevisiae CIT2-GFP strain, flow cytometry, 3 h, at 10 µM, stronger effect = higher value.
[6] abbreviates: measured here: daughter cell gate.
The mark [7] stands for this setting: measured here: mother cell gate.
The mark [8] stands for this setting: measured here: daughter cell gate response.
The mark [9] stands for this setting: measured here: mother cell gate response.

SMILES strings stand for the structures. The source made the active and inactive calls.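 Rule for the calls, unless noted: active = GFP response above 150% of the DMSO level; inconclusive = fewer than 70 events counted for a yeast strain; inactive = the rest.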

Turning to `Cc1ccc(N2C(=O)NC(=O)/C(=C\c3cn(CC(=O)O)c4ccccc34)C2=O)cc1`, the GFP response vs DMSO in assay [1] is 100% (inactive); in assay [1] (setting [6]) it was 100%; in assay [1] (setting [7]) it was 101%; in assay [3], 100% (inactive). Moreover, the GFP response relative to DMSO in assay [2] was 102% (inactive); in assay [2] (setting [8]) it was 102%; in assay [2] (setting [9]), 104%. Further, the GFP response, % of DMSO is 98.9% (inactive) in assay [4], 96.5% (inactive) in assay [5], 94.8% in assay [5] (setting [6]) and 96.6% in assay [5] (setting [7]).
Consider `O=C1NC(=O)N(c2ccccc2)C(=O)/C1=C/c1ccc(Sc2ccccc2)o1`, for which the GFP response vs DMSO was 99.7% (inactive) in assay [1], 98.5% in assay [1] (setting [6]), 95.2% in assay [1] (setting [7]) and 108% (inactive) in assay [3]. Moreover, the GFP response relative to DMSO is 177% (active) in assay [2], 135% in assay [2] (setting [8]) and 170% in assay [2] (setting [9]). Further, the GFP response, % of DMSO in assay [4] was 91.7% (inactive); in assay [5] it was 89.2% (inactive); in assay [5] (setting [6]), 98.3%; in assay [5] (setting [7]) it was 79.3%.
On to `O=C1NC(=O)N(Cc2ccco2)C(=O)/C1=C\c1ccc(-c2ccc(F)cc2)o1`, for which the GFP response vs DMSO is 96.9% (inactive) in assay [1], 97.6% in assay [1] (setting [6]), 94% in assay [1] (setting [7]) and 99.3% (inactive) in assay [3]. For the same molecule, the GFP response relative to DMSO is 119% (inactive) in assay [2], 115% in assay [2] (setting [8]) and 121% in assay [2] (setting [9]). The GFP response, % of DMSO in assay [4] was 100% (inactive); in assay [5], 91.7% (inactive); in assay [5] (setting [6]), 99.3%; in assay [5] (setting [7]), 83.7%.
Regarding `N#CC(C#N)=Cc1ccc(N2CCCC2)cc1`, the GFP response vs DMSO in assay [1] was 105% (inactive); in assay [1] (setting [6]) it was 102%; in assay [1] (setting [7]), 107%; in assay [3], 112% (inactive). In addition, the GFP response relative to DMSO in assay [2] was 111% (inactive); in assay [2] (setting [8]), 109%; in assay [2] (setting [9]) it was 112%. Besides, the GFP response, % of DMSO in assay [4] was 109% (inactive); in assay [5], 105% (inactive); in assay [5] (setting [6]), 106%; in assay [5] (setting [7]) it was 104%.
As to `O=C1NC(=O)N(c2ccccc2)C(=O)/C1=C\c1ccc([N+](=O)[O-])o1`, the GFP response vs DMSO is 98.7% (inactive) in assay [1], 99.8% in assay [1] (setting [6]), 98% in assay [1] (setting [7]) and 108% (inactive) in assay [3]. The GFP response relative to DMSO in assay [2] is 101% (inactive); in assay [2] (setting [8]) it was 101%; in assay [2] (setting [9]), 102%. For the same molecule, the GFP response, % of DMSO in assay [4] was 104% (inactive); in assay [5], 103% (inactive); in assay [5] (setting [6]), 105%; in assay [5] (setting [7]), 104%.
In the case of `CCN1C(=O)NC(=O)/C(=C\c2cn(CC(=O)N3CCCC3)c3ccccc23)C1=O`, the GFP response vs DMSO was 97.3% (inactive) in assay [1], 97.3% in assay [1] (setting [6]), 96.9% in assay [1] (setting [7]) and 106% (inactive) in assay [3]. The GFP response relative to DMSO was 102% (inactive) in assay [2], 102% in assay [2] (setting [8]) and 102% in assay [2] (setting [9]). Besides, the GFP response, % of DMSO in assay [4] is 102% (inactive); in assay [5] it was 100% (inactive); in assay [5] (setting [6]) it was 101%; in assay [5] (setting [7]), 100%.
